# Assay results: ChEMBL document CHEMBL5724801, “EUbOPEN Chemogenomics Library - Multiplex” (2024)
# Values joined by “and” are separate entries in the source; they are usually repeats but may differ in a detail not shown here. Equal entries are not always repeated.
# Tested on: U2OS
# Experiment: Multiplex assay against U2OS
# Format: toxicity, cell-based
# Conditions: human, 12 h, 1 µM, compound concentration 1 uM
# In short: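 With compound added, live cells were imaged on a CQ1 microscope at 37°C and 5% CO2; staining with Hoechst33342, BioTracker Green Microtubule Cytoskeleton Dye, MitoTracker Red and Annexin V Alexa Fluor 680 had been done at seeding. The CellPathfinder machine-learning gating scheme split cells into Hoechst high-intensity objects or normal cells, normal cells into healthy, pyknosed or fragmented nuclei, and pyknosed cells into mitotic or apoptotic. The tubulin, mitochondrial-mass and membrane-permeability phenotypes are per cents of healthy-nucleus cells.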
SMILES,Population Apoptotic (%),Population Fragmented Nuclei (%),Population Healthy Nuclei (%),Population Hoechst High Intensity Objects (%),Population Membrane Permeable-Phenotype (%),Population Mitochondria Different-Phenotype (%),Population Mitotic Cells (%),Population Normal (%),Population Pyknosed Nuclei (%),Population Tubulin-Different-Phenotype (%)
CN1CCN(c2ccc(Nc3c4ccccc4nc4ccccc34)cc2)CC1.Cl.Cl.O,100% and 87%,25% and 23%,65% and 69%,0%,19% and 14%,7% and 13%,0% and 12%,99% and 100%,8% and 7%,17% and 13%
CC(=O)NCC(=O)N1[C@@H]2CC[C@H]1c1ccc(Nc3ncc(C(F)(F)F)c(NC4CCC4)n3)cc12 [PF-03814735],43.59% and 56.25%,3.86% and 3.61%,82.46% and 86.75%,0%,2.55% and 3.47%,0% and 6.25%,56.41% and 43.75%,100%,13.68% and 9.64%,2.55% and 1.39%
Cn1ncnc1COc1nn2c(-c3cc(F)ccc3F)nnc2cc1C(C)(C)C,55.26% and 53.85%,0.89% and 4.24%,90.6% and 80%,0%,–,0% and 7.58%,44.74% and 46.15%,100%,8.5% and 15.76%,1.23% and 0.76%
COc1cc(Nc2ncc3c(n2)-c2ccc(Cl)cc2C(c2c(F)cccc2OC)=NC3)ccc1C(=O)O [ALISERTIB],63% and 71%,23% and 35%,65% and 55%,1% and 4%,4% and 8%,3% and 4%,36% and 28%,98% and 95%,10% and 8%,3% and 11%

# Same assay, conditions: human, 12 h, 1 µM, compound concentration 1 uM
row,SMILES,Total Cell Count
1,CN1CCN(c2ccc(Nc3c4ccccc4nc4ccccc34)cc2)CC1.Cl.Cl.O,193 and 107
2,CC(=O)NCC(=O)N1[C@@H]2CC[C@H]1c1ccc(Nc3ncc(C(F)(F)F)c(NC4CCC4)n3)cc12 [PF-03814735],285 and 166
3,Cn1ncnc1COc1nn2c(-c3cc(F)ccc3F)nnc2cc1C(C)(C)C,447 and 165

# Same assay, conditions: human, 12 h, 10 µM, compound concentration 10 uM
SMILES,Population Apoptotic (%),Population Fragmented Nuclei (%),Population Healthy Nuclei (%),Population Hoechst High Intensity Objects (%),Population Membrane Permeable-Phenotype (%),Population Mitochondria Different-Phenotype (%),Population Mitotic Cells (%),Population Normal (%),Population Pyknosed Nuclei (%),Population Tubulin-Different-Phenotype (%)
CN1CCN(c2ccc(Nc3c4ccccc4nc4ccccc34)cc2)CC1.Cl.Cl.O,93% and 100%,54% and 62%,38% and 31%,0% and 2%,65% and 70%,95% and 100%,6% and 0%,99% and 97%,7% and 6%,82% and 85%
CC(=O)NCC(=O)N1[C@@H]2CC[C@H]1c1ccc(Nc3ncc(C(F)(F)F)c(NC4CCC4)n3)cc12 [PF-03814735],36.84% and 50%,4.71% and 6.5%,58.45% and 47.97%,0.28% and 0%,5.69% and 15.25%,–,63.16% and 50%,99.72% and 100%,36.84% and 45.53%,7.58% and 8.47%
Cn1ncnc1COc1nn2c(-c3cc(F)ccc3F)nnc2cc1C(C)(C)C,36.84% and 41.18%,1.2% and 0.65%,87.43% and 88.24%,0%,–,–,63.16% and 58.82%,100%,11.38% and 11.11%,1.71% and 1.48%
COc1cc(Nc2ncc3c(n2)-c2ccc(Cl)cc2C(c2c(F)cccc2OC)=NC3)ccc1C(=O)O [ALISERTIB],79% and 71%,31% and 12%,57% and 82%,3% and 2%,11% and 5%,5% and 1%,20% and 28%,96% and 97%,11% and 5%,4% and 0%

# Same assay, conditions: human, 12 h, 10 µM, compound concentration 10 uM
row,SMILES,Total Cell Count
1,CN1CCN(c2ccc(Nc3c4ccccc4nc4ccccc34)cc2)CC1.Cl.Cl.O,213 and 132
2,CC(=O)NCC(=O)N1[C@@H]2CC[C@H]1c1ccc(Nc3ncc(C(F)(F)F)c(NC4CCC4)n3)cc12 [PF-03814735],362 and 123
3,Cn1ncnc1COc1nn2c(-c3cc(F)ccc3F)nnc2cc1C(C)(C)C,334 and 153

# Same assay, conditions: human, 24 h, 1 µM, compound concentration 1 uM
SMILES,Population Apoptotic (%),Population Fragmented Nuclei (%),Population Healthy Nuclei (%),Population Hoechst High Intensity Objects (%),Population Membrane Permeable-Phenotype (%),Population Mitochondria Different-Phenotype (%),Population Mitotic Cells (%),Population Normal (%),Population Pyknosed Nuclei (%),Population Tubulin-Different-Phenotype (%)
CN1CCN(c2ccc(Nc3c4ccccc4nc4ccccc34)cc2)CC1.Cl.Cl.O,92% and 100%,28% and 29%,64% and 60%,1% and 4%,10% and 5%,6% and 12%,7% and 0%,98% and 95%,6% and 10%,7% and 6%
CC(=O)NCC(=O)N1[C@@H]2CC[C@H]1c1ccc(Nc3ncc(C(F)(F)F)c(NC4CCC4)n3)cc12 [PF-03814735],52.86% and 55.56%,3.18% and 2.94%,72.08% and 75.88%,0.35% and 0%,1.96% and 5.43%,0% and 7.75%,47.14% and 44.44%,99.65% and 100%,24.73% and 21.18%,0.49% and 3.88%
Cn1ncnc1COc1nn2c(-c3cc(F)ccc3F)nnc2cc1C(C)(C)C,33.9% and 52.63%,0.96% and 3.02%,89.63% and 77.89%,0%,–,0% and 7.74%,66.1% and 47.37%,100%,9.41% and 19.1%,0.53% and 0.65%
COc1cc(Nc2ncc3c(n2)-c2ccc(Cl)cc2C(c2c(F)cccc2OC)=NC3)ccc1C(=O)O [ALISERTIB],78% and 75%,26% and 20%,64% and 63%,1% and 2%,9% and 6%,4% and 2%,21% and 25%,98% and 97%,8% and 15%,5% and 2%

# Same assay, conditions: human, 24 h, 1 µM, compound concentration 1 uM
row,SMILES,Total Cell Count
1,CN1CCN(c2ccc(Nc3c4ccccc4nc4ccccc34)cc2)CC1.Cl.Cl.O,200 and 124
2,CC(=O)NCC(=O)N1[C@@H]2CC[C@H]1c1ccc(Nc3ncc(C(F)(F)F)c(NC4CCC4)n3)cc12 [PF-03814735],284 and 170

# Same assay, conditions: human, 24 h, 10 µM, compound concentration 10 uM
SMILES,Population Apoptotic (%),Population Fragmented Nuclei (%),Population Healthy Nuclei (%),Population Hoechst High Intensity Objects (%),Population Membrane Permeable-Phenotype (%),Population Mitochondria Different-Phenotype (%),Population Mitotic Cells (%),Population Normal (%),Population Pyknosed Nuclei (%),Population Tubulin-Different-Phenotype (%)
CN1CCN(c2ccc(Nc3c4ccccc4nc4ccccc34)cc2)CC1.Cl.Cl.O,100% and 90%,46% and 69%,42% and 23%,4% and 10%,85% and 96%,96% and 100%,0% and 10%,95% and 89%,11% and 7%,90% and 100%
CC(=O)NCC(=O)N1[C@@H]2CC[C@H]1c1ccc(Nc3ncc(C(F)(F)F)c(NC4CCC4)n3)cc12 [PF-03814735],67.23% and 80%,5.92% and 4.1%,27.04% and 26.23%,0% and 0.81%,10.42% and 12.5%,–,32.77% and 20%,100% and 99.19%,67.04% and 69.67%,–
Cn1ncnc1COc1nn2c(-c3cc(F)ccc3F)nnc2cc1C(C)(C)C,30.77% and 47.83%,1.81% and 3.66%,86.39% and 84.29%,0% and 0.52%,–,0% and 3.73%,69.23% and 52.17%,100% and 99.48%,11.79% and 12.04%,2.62% and 1.24%
COc1cc(Nc2ncc3c(n2)-c2ccc(Cl)cc2C(c2c(F)cccc2OC)=NC3)ccc1C(=O)O [ALISERTIB],84% and 90%,30% and 12%,55% and 77%,4%,13% and 9%,5% and 4%,15% and 9%,95%,13% and 9%,4% and 5%

# Same assay, conditions: human, 24 h, 10 µM, compound concentration 10 uM
row,SMILES,Total Cell Count
1,CN1CCN(c2ccc(Nc3c4ccccc4nc4ccccc34)cc2)CC1.Cl.Cl.O,205 and 148
2,CC(=O)NCC(=O)N1[C@@H]2CC[C@H]1c1ccc(Nc3ncc(C(F)(F)F)c(NC4CCC4)n3)cc12 [PF-03814735],355 and 123
3,Cn1ncnc1COc1nn2c(-c3cc(F)ccc3F)nnc2cc1C(C)(C)C,441 and 192

# Same assay, conditions: human, 48 h, 1 µM, compound concentration 1 uM
SMILES,Population Apoptotic (%),Population Fragmented Nuclei (%),Population Healthy Nuclei (%),Population Hoechst High Intensity Objects (%),Population Mitochondria Different-Phenotype (%),Population Mitotic Cells (%),Population Normal (%),Population Pyknosed Nuclei (%),Population Tubulin-Different-Phenotype (%),Total Cell Count
CN1CCN(c2ccc(Nc3c4ccccc4nc4ccccc34)cc2)CC1.Cl.Cl.O,87% and 100%,36% and 40%,52% and 47%,4% and 5%,4% and 7%,12% and 0%,95% and 94%,10% and 12%,3% and 9%,231 and 147
CC(=O)NCC(=O)N1[C@@H]2CC[C@H]1c1ccc(Nc3ncc(C(F)(F)F)c(NC4CCC4)n3)cc12 [PF-03814735],69.39% and 73.33%,2.78% and 6.88%,63.19% and 55.62%,0.69% and 0%,0% and 15.73%,30.61% and 26.67%,99.31% and 100%,34.03% and 37.5%,6.04% and 10.11%,290 and 160
Cn1ncnc1COc1nn2c(-c3cc(F)ccc3F)nnc2cc1C(C)(C)C,43.96% and 63.41%,3.06% and 2.48%,88.51% and 84.83%,0% and 0.31%,0% and 6.93%,56.04% and 36.59%,100% and 99.69%,8.43% and 12.69%,1.05% and 0.73%,–
COc1cc(Nc2ncc3c(n2)-c2ccc(Cl)cc2C(c2c(F)cccc2OC)=NC3)ccc1C(=O)O [ALISERTIB],85% and 78%,28% and 29%,59% and 53%,3%,5% and 6%,14% and 21%,96%,12% and 17%,3% and 4%,–

# Same assay, conditions: human, 48 h, 1 µM, compound concentration 1 uM
row,SMILES,Population Membrane Permeable-Phenotype (%)
1,CC(=O)NCC(=O)N1[C@@H]2CC[C@H]1c1ccc(Nc3ncc(C(F)(F)F)c(NC4CCC4)n3)cc12 [PF-03814735],3.85% and 7.87%
2,COc1cc(Nc2ncc3c(n2)-c2ccc(Cl)cc2C(c2c(F)cccc2OC)=NC3)ccc1C(=O)O [ALISERTIB],6% and 11%

# Same assay, conditions: human, 48 h, 10 µM, compound concentration 10 uM
SMILES,Population Apoptotic (%),Population Fragmented Nuclei (%),Population Healthy Nuclei (%),Population Hoechst High Intensity Objects (%),Population Membrane Permeable-Phenotype (%),Population Mitochondria Different-Phenotype (%),Population Mitotic Cells (%),Population Normal (%),Population Tubulin-Different-Phenotype (%),Total Cell Count
CN1CCN(c2ccc(Nc3c4ccccc4nc4ccccc34)cc2)CC1.Cl.Cl.O,96% and 100%,53% and 76%,30% and 19%,18% and 15%,91% and 100%,90% and 96%,3% and 0%,81% and 84%,93% and 100%,243 and 173
CC(=O)NCC(=O)N1[C@@H]2CC[C@H]1c1ccc(Nc3ncc(C(F)(F)F)c(NC4CCC4)n3)cc12 [PF-03814735],78.97% and 93.41%,6.71% and 1.74%,14.29% and 19.13%,0%,18.37% and 31.82%,14.29% and 4.55%,–,100%,–,343 and 115
Cn1ncnc1COc1nn2c(-c3cc(F)ccc3F)nnc2cc1C(C)(C)C,56.04% and 51.22%,2.31% and 1.96%,87.15% and 84.64%,0%,–,0.13% and 5.41%,43.96% and 48.78%,100%,1.86% and 1.54%,864 and 306
COc1cc(Nc2ncc3c(n2)-c2ccc(Cl)cc2C(c2c(F)cccc2OC)=NC3)ccc1C(=O)O [ALISERTIB],88%,34% and 16%,44% and 70%,9% and 5%,16% and 7%,9% and 3%,11%,90% and 94%,9% and 2%,–

# Same assay, conditions: human, 48 h, 10 µM, compound concentration 10 uM
row,SMILES,Population Pyknosed Nuclei (%)
1,CC(=O)NCC(=O)N1[C@@H]2CC[C@H]1c1ccc(Nc3ncc(C(F)(F)F)c(NC4CCC4)n3)cc12 [PF-03814735],79.01% and 79.13%
2,Cn1ncnc1COc1nn2c(-c3cc(F)ccc3F)nnc2cc1C(C)(C)C,10.53% and 13.4%
3,COc1cc(Nc2ncc3c(n2)-c2ccc(Cl)cc2C(c2c(F)cccc2OC)=NC3)ccc1C(=O)O [ALISERTIB],21% and 13%
